# ChEMBL document CHEMBL5724801, “EUbOPEN Chemogenomics Library - Multiplex” (2024)
# Values joined by “and” are separate entries in the source; they are usually repeats but may differ in a detail not shown here. Equal entries are not always repeated.
# Legend:
# HEK-293T = test: Multiplex assay against HEK293T; type: toxicity, cell-based; conditions: human
# In short: (§1)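 Tubulin, mitochondrial-mass and membrane-permeability phenotypes are per cents of healthy-nucleus cells. Cells were gated by CellPathfinder machine learning into Hoechst high-intensity objects or normal cells, normal cells into healthy, pyknosed or fragmented nuclei, and pyknosed cells into mitotic or apoptotic. Before that, live cells stained at seeding with Hoechst33342, BioTracker Green Microtubule Cytoskeleton Dye, MitoTracker Red and Annexin V Alexa Fluor 680 were imaged on a CQ1 microscope at 37°C and 5% CO2 after compound addition.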
# U2OS = test: Multiplex assay against U2OS; type: toxicity, cell-based; conditions: human; in short: as §1
# [1] = 24 h, 10 µM, compound concentration 10 uM
# [2] = 48 h, 1 µM, compound concentration 1 uM
# [3] = 48 h, 10 µM, compound concentration 10 uM
# [4] = 12 h, 1 µM, compound concentration 1 uM
# [5] = 12 h, 10 µM, compound concentration 10 uM
# [6] = 24 h, 1 µM, compound concentration 1 uM
structure (smiles),measurement,setting,value
COc1ccccc1N1CCN(C[C@@H](C(=O)NC(C)(C)C)c2ccccc2)CC1.Cl.Cl,Population Healthy Nuclei (%),HEK-293T; [1],68% and 76%
same,Population Hoechst High Intensity Objects (%),HEK-293T; [1],7% and 14%
same,Population Membrane Permeable-Phenotype (%),HEK-293T; [1],0%
same,Population Mitochondria Different-Phenotype (%),HEK-293T; [1],77% and 73%
same,Population Mitotic Cells (%),HEK-293T; [1],54% and 33%
same,Population Normal (%),HEK-293T; [1],92% and 85%
same,Population Pyknosed Nuclei (%),HEK-293T; [1],23% and 15%
same,Population Tubulin-Different-Phenotype (%),HEK-293T; [1],61% and 48%
same,Total Cell Count,HEK-293T; [1],377 and 251
same,Population Apoptotic (%),HEK-293T; [2],22% and 38%
same,Population Fragmented Nuclei (%),HEK-293T; [2],13% and 10%
same,Population Healthy Nuclei (%),HEK-293T; [2],78% and 80%
same,Population Hoechst High Intensity Objects (%),HEK-293T; [2],2% and 6%
same,Population Membrane Permeable-Phenotype (%),HEK-293T; [2],1% and 0%
same,Population Mitochondria Different-Phenotype (%),HEK-293T; [2],19% and 37%
same,Population Mitotic Cells (%),HEK-293T; [2],77% and 61%
same,Population Normal (%),HEK-293T; [2],97% and 93%
same,Population Pyknosed Nuclei (%),HEK-293T; [2],8% and 9%
same,Population Tubulin-Different-Phenotype (%),HEK-293T; [2],18% and 20%
same,Total Cell Count,HEK-293T; [2],908 and 480
same,Population Apoptotic (%),HEK-293T; [3],50% and 62%
same,Population Fragmented Nuclei (%),HEK-293T; [3],14% and 10%
same,Population Healthy Nuclei (%),HEK-293T; [3],72% and 76%
same,Population Hoechst High Intensity Objects (%),HEK-293T; [3],6% and 5%
same,Population Membrane Permeable-Phenotype (%),HEK-293T; [3],0%
same,Population Mitochondria Different-Phenotype (%),HEK-293T; [3],59% and 58%
same,Population Mitotic Cells (%),HEK-293T; [3],49% and 37%
same,Population Normal (%),HEK-293T; [3],93% and 94%
same,Population Pyknosed Nuclei (%),HEK-293T; [3],13%
same,Population Tubulin-Different-Phenotype (%),HEK-293T; [3],44% and 36%
same,Total Cell Count,HEK-293T; [3],467 and 375
same,Population Apoptotic (%),U2OS; [4],73% and 66%
same,Population Fragmented Nuclei (%),U2OS; [4],29% and 14%
same,Population Healthy Nuclei (%),U2OS; [4],65% and 80%
same,Population Hoechst High Intensity Objects (%),U2OS; [4],2% and 1%
same,Population Membrane Permeable-Phenotype (%),U2OS; [4],5% and 7%
same,Population Mitochondria Different-Phenotype (%),U2OS; [4],3% and 2%
same,Population Mitotic Cells (%),U2OS; [4],26% and 33%
same,Population Normal (%),U2OS; [4],97% and 98%
same,Population Pyknosed Nuclei (%),U2OS; [4],5%
same,Population Tubulin-Different-Phenotype (%),U2OS; [4],1% and 3%
same,Total Cell Count,U2OS; [4],281 and 114
same,Population Apoptotic (%),U2OS; [5],46% and 50%
same,Population Fragmented Nuclei (%),U2OS; [5],35% and 17%
same,Population Healthy Nuclei (%),U2OS; [5],49% and 66%
same,Population Hoechst High Intensity Objects (%),U2OS; [5],3% and 0%
same,Population Membrane Permeable-Phenotype (%),U2OS; [5],41% and 49%
same,Population Mitochondria Different-Phenotype (%),U2OS; [5],41% and 56%
same,Population Mitotic Cells (%),U2OS; [5],53% and 50%
same,Population Normal (%),U2OS; [5],96% and 99%
same,Population Pyknosed Nuclei (%),U2OS; [5],14% and 15%
same,Population Tubulin-Different-Phenotype (%),U2OS; [5],41% and 64%
same,Total Cell Count,U2OS; [5],226 and 102
same,Population Apoptotic (%),U2OS; [6],68% and 80%
same,Population Fragmented Nuclei (%),U2OS; [6],29% and 16%
same,Population Healthy Nuclei (%),U2OS; [6],62% and 75%
same,Population Hoechst High Intensity Objects (%),U2OS; [6],3%
same,Population Membrane Permeable-Phenotype (%),U2OS; [6],7% and 5%
same,Population Mitochondria Different-Phenotype (%),U2OS; [6],1% and 6%
same,Population Mitotic Cells (%),U2OS; [6],32% and 20%
same,Population Normal (%),U2OS; [6],96%
same,Population Pyknosed Nuclei (%),U2OS; [6],8%
same,Population Tubulin-Different-Phenotype (%),U2OS; [6],3% and 2%
same,Total Cell Count,U2OS; [6],320 and 129
same,Population Apoptotic (%),U2OS; [1],61% and 70%
same,Population Fragmented Nuclei (%),U2OS; [1],38% and 20%
same,Population Healthy Nuclei (%),U2OS; [1],42% and 63%
same,Population Hoechst High Intensity Objects (%),U2OS; [1],5%
same,Population Membrane Permeable-Phenotype (%),U2OS; [1],20% and 39%
same,Population Mitochondria Different-Phenotype (%),U2OS; [1],33% and 61%
same,Population Mitotic Cells (%),U2OS; [1],38% and 29%
same,Population Normal (%),U2OS; [1],94%
same,Population Pyknosed Nuclei (%),U2OS; [1],18% and 15%
same,Population Tubulin-Different-Phenotype (%),U2OS; [1],25% and 52%
same,Total Cell Count,U2OS; [1],235 and 113
same,Population Apoptotic (%),U2OS; [2],78% and 83%
same,Population Fragmented Nuclei (%),U2OS; [2],21% and 16%
same,Population Healthy Nuclei (%),U2OS; [2],66% and 72%
same,Population Hoechst High Intensity Objects (%),U2OS; [2],2% and 4%
same,Population Membrane Permeable-Phenotype (%),U2OS; [2],5% and 7%
same,Population Mitochondria Different-Phenotype (%),U2OS; [2],1% and 2%
same,Population Mitotic Cells (%),U2OS; [2],22% and 16%
same,Population Normal (%),U2OS; [2],97% and 95%
same,Population Pyknosed Nuclei (%),U2OS; [2],11%
same,Population Tubulin-Different-Phenotype (%),U2OS; [2],1% and 4%
same,Total Cell Count,U2OS; [2],452 and 162
same,Population Apoptotic (%),U2OS; [3],58% and 96%
same,Population Fragmented Nuclei (%),U2OS; [3],33% and 18%
same,Population Healthy Nuclei (%),U2OS; [3],44% and 58%
same,Population Hoechst High Intensity Objects (%),U2OS; [3],4% and 8%
same,Population Membrane Permeable-Phenotype (%),U2OS; [3],28% and 43%
same,Population Mitochondria Different-Phenotype (%),U2OS; [3],30% and 29%
same,Population Normal (%),U2OS; [3],95% and 91%
same,Population Pyknosed Nuclei (%),U2OS; [3],21% and 22%
same,Population Tubulin-Different-Phenotype (%),U2OS; [3],21% and 35%
same,Total Cell Count,U2OS; [3],271 and 121
